Experimental data published in the RNAGym collection of RNA variant scans (doi:10.1126/science.aae0568).
Variants at the floor of the assay were thinned out.

B1: tRNA (parent)
chain: GUUCCGUUGGCGUAAUGGUAACGCGUCUCCCUCCUAAGGAGAAGACUGCGGGUUCGAGUCCCGUACGGAACG

Variants of: B1
Assay: yeast fitness relative to wild type (ratio to wild type); higher = fitter; tRNA-Arg(CCU), competitive growth, 37 C, YPD
Procedure, shortened: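 Start and end populations of a pooled competition were compared by 100-nucleotide paired-end sequencing of gene amplicons. The Saccharomyces cerevisiae strains carried tRNA-Arg(CCU) gene variants at the native genomic locus, synthesised with a 3% per-site mutation rate at 69 sites, and competed in YPD at 37°C for 24 hours in six parallel replicates. Darwinian fitness relative to wild type was based on the change in genotype frequencies. Genotypes required ≥ 100 starting reads, and estimates < 0.5 were set to 0.5.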

C31G C33A G48C and C30U U35A A37G G38C U47A cannot be ordered by yeast fitness: ≤ 0.5 for the first, ≤ 0.5 for the second.

First: C31A G67A
Second: C30U G38A C60G
The yeast fitness of the first is higher: 0.754 for the first, 0.537 for the second.

C31G C46G C61G A69U and C30U U32G A37G cannot be ordered by yeast fitness: ≤ 0.5 for the first, ≤ 0.5 for the second.

C31A C33G A36U U54C and C30U G50A G68A cannot be ordered by yeast fitness: ≤ 0.5 for the first, ≤ 0.5 for the second.

Compared with C30U C66G, C30U C66A is higher in yeast fitness: 0.617 for the first, 0.765 for the second.

First: C31G A36G A69C
Second: C31G G38A
The yeast fitness of the first is lower: 0.622 for the first, 0.802 for the second.

Compared with C31G G38C, C30U G51C G67A is lower in yeast fitness: 0.826 for the first, ≤ 0.5 for the second.

Compared with C30U U32G U64A G68C, C31G A40U A45C is higher in yeast fitness: ≤ 0.5 for the first, 0.533 for the second.

Going from C30U C46A G68C to C30U C34U G51C C55U, the yeast fitness falls from 0.704 to ≤ 0.5.

Compared with C31G C33A C66A, C31A G48A A69C is lower in yeast fitness: 0.734 for the first, 0.678 for the second.

Compared with C31A G38C, C31G C60G C62A is lower in yeast fitness: 0.749 for the first, 0.624 for the second.

First: C31A A57U A69U
Second: C31A U53C
The yeast fitness of the first is lower: ≤ 0.5 for the first, 0.571 for the second.

Compared with C31G C62U A65G, C30U G38A A69U is higher in yeast fitness: 0.71 for the first, 0.781 for the second.

First: C31G G41C
Second: C31A C66U
The yeast fitness of the first is lower: 0.696 for the first, 0.788 for the second.

Going from C30U U35C A42C G48C to C31G C33G C34U G68A, the yeast fitness rises from ≤ 0.5 to 0.603.

First: C31G C61U G67A
Second: C31A G63A
The yeast fitness of the first is lower: ≤ 0.5 for the first, 0.676 for the second.

Going from C31A G63C to C30U C46U C60A, the yeast fitness falls from 0.62 to ≤ 0.5.

Compared with C31G, C31A is lower in yeast fitness: 0.939 for the first, 0.848 for the second.

Compared with C31A A65U C66A, C31G C46G is higher in yeast fitness: ≤ 0.5 for the first, 1.04 for the second.

C31G C33U U54G C55A and C31G A42G C49G cannot be ordered by yeast fitness: ≤ 0.5 for the first, ≤ 0.5 for the second.

Going from C31G C34U C55U G58A C61U to C31A A40C C62U, the yeast fitness falls from 0.586 to 0.532.

First: C31A A42C C46G G67A
Second: C31A C61G G67C A70G
The yeast fitness of the first is higher: 0.625 for the first, ≤ 0.5 for the second.

Going from C30U G38C A40G to C31G A42G U47G, the yeast fitness rises from 0.569 to 0.573.

C30U C49A G52A C61G A70U and C31G C33U A42G U64C A65G cannot be ordered by yeast fitness: ≤ 0.5 for the first, ≤ 0.5 for the second.

First: C31G C33G A70U
Second: C31G C66G A69G
The yeast fitness of the first is lower: ≤ 0.5 for the first, 0.545 for the second.

First: C31G A36C C62G
Second: C30U G68A A70U
The yeast fitness of the first is lower: ≤ 0.5 for the first, 0.577 for the second.

Compared with C31A A37C C46U, C31G C33U A37C A65U is higher in yeast fitness: ≤ 0.5 for the first, 0.538 for the second.

Compared with C31G C55U U59A, C30U C34G U59C is lower in yeast fitness: 0.559 for the first, ≤ 0.5 for the second.

Compared with C31G C34U A42U, C31A G56A is higher in yeast fitness: 0.612 for the first, 0.805 for the second.

Going from C31A A65G to C31A A65C, the yeast fitness rises from 0.732 to 0.89.

Compared with C31G A65U A70G, C30U G38A C61U is higher in yeast fitness: 0.589 for the first, 0.692 for the second.

Going from C31A C62G G68C to C31G A36C, the yeast fitness rises from ≤ 0.5 to 0.555.

First: C31G A36G
Second: C31G G38C A43U C62G
The yeast fitness of the first is higher: 0.783 for the first, ≤ 0.5 for the second.

C31A C34G A42G A45U and C30U U32A A36U A37U C62U G63A cannot be ordered by yeast fitness: ≤ 0.5 for the first, ≤ 0.5 for the second.

Compared with C31G A37G U54A, C31G G41C G50C C60U A69C is lower in yeast fitness: 0.681 for the first, ≤ 0.5 for the second.

Going from C31G A40U to C31G A40C, the yeast fitness falls from 0.998 to 0.718.

Going from C31A G52C A57G to C30U C49U A70C, the yeast fitness rises from ≤ 0.5 to 0.543.

Compared with C31A C61G G63A, C31A G68C is higher in yeast fitness: ≤ 0.5 for the first, 0.648 for the second.

First: C31A G68A
Second: C31A A36U
The yeast fitness of the first is lower: 0.694 for the first, 0.705 for the second.

Going from C30U U59A to C30U U59C, the yeast fitness falls from 0.828 to 0.824.

C30U G58A C61G and C31G A45G C60G cannot be ordered by yeast fitness: ≤ 0.5 for the first, ≤ 0.5 for the second.

Compared with C31A A57G G68A, C31G C34G is higher in yeast fitness: ≤ 0.5 for the first, 0.629 for the second.

C31A A40U U53G G56C C62G and C31G A45C C49A A70G cannot be ordered by yeast fitness: ≤ 0.5 for the first, ≤ 0.5 for the second.

Compared with C31G A37U G56C, C31G A42U G58C is higher in yeast fitness: ≤ 0.5 for the first, 0.538 for the second.

First: C30U U54C A57C A70C
Second: C30U U54A A70G
The yeast fitness of the first is lower: ≤ 0.5 for the first, 0.518 for the second.

Compared with C30U U54A A70U, C31G C33U A37C A70U is lower in yeast fitness: 0.572 for the first, ≤ 0.5 for the second.

Going from C30U G56A G67C to C31A C55A G67A, the yeast fitness falls from 0.603 to ≤ 0.5.

C31G C34U A42U A70C and C31A C33G A42C G48A U54A A69C cannot be ordered by yeast fitness: ≤ 0.5 for the first, ≤ 0.5 for the second.

Compared with C31A A70U, C31A A70C is lower in yeast fitness: 0.927 for the first, 0.783 for the second.

First: C31A A70G
Second: C30U G41C A69U
The yeast fitness of the first is higher: 0.811 for the first, ≤ 0.5 for the second.

Going from C31A U47C G67A to C31A C61G G68C, the yeast fitness falls from 0.544 to ≤ 0.5.

Going from C30U C34U A37U U59C C66U to C31G A37C G50A A65C, the yeast fitness falls from 0.565 to ≤ 0.5.

C31G C49G C62U G67C and C31A G38A C46U cannot be ordered by yeast fitness: ≤ 0.5 for the first, ≤ 0.5 for the second.

First: C31A C34A
Second: C31G A43U C46G
The yeast fitness of the first is higher: 0.603 for the first, 0.586 for the second.

First: C30U U35C G51U C61U
Second: C30U U35A
The yeast fitness of the first is lower: ≤ 0.5 for the first, 0.63 for the second.

First: C31G A40G A45C U53A A70U
Second: C31G C34U G38A
The yeast fitness of the first is lower: ≤ 0.5 for the first, 0.53 for the second.

Compared with C31A G44A A57C C62A G68C, C31G G39A A70G is lower in yeast fitness: 0.559 for the first, 0.553 for the second.

Compared with C30U U32C, C31G A42U C66U is lower in yeast fitness: 0.924 for the first, 0.767 for the second.

Going from C30U G44A C60G to C31A G48C, the yeast fitness rises from ≤ 0.5 to 0.661.

Going from C31A G48A to C30U C55U C66U, the yeast fitness falls from 0.764 to 0.531.

Going from C31A G50A to C31A A42C, the yeast fitness rises from 0.791 to 0.963.

C31A A40C C46U C55U G63A and C30U U47C A65G cannot be ordered by yeast fitness: ≤ 0.5 for the first, ≤ 0.5 for the second.

First: C30U C46A G50A
Second: C30U U54C A57C
The yeast fitness of the first is higher: 0.632 for the first, ≤ 0.5 for the second.

Going from C30U U47C to C31A G39A A43C U53A C66A, the yeast fitness falls from 0.835 to ≤ 0.5.

Going from C31G C34U C55U G63A to C30U C62U G68C, the yeast fitness rises from ≤ 0.5 to 0.598.

C30U C61U G63C and C31A C33A C55G A57U C66U G67A cannot be ordered by yeast fitness: ≤ 0.5 for the first, ≤ 0.5 for the second.

Compared with C30U U47A A57G G67C, C31G A57C is higher in yeast fitness: ≤ 0.5 for the first, 0.617 for the second.

Compared with C31G A57G, C31G A57U is lower in yeast fitness: 0.771 for the first, 0.726 for the second.

Going from C31A C33G A36U to C31A A43G G68A, the yeast fitness falls from 0.676 to 0.657.

First: C31A C49U C61U
Second: C30U C46A G63A
The yeast fitness of the first is lower: 0.663 for the first, 0.825 for the second.

Compared with C31G A40U A45U C62A, C30U C46A C61A G68A is lower in yeast fitness: 0.591 for the first, ≤ 0.5 for the second.

C30U U32A A36U A37U C61A and C31G C49U G50C A69U cannot be ordered by yeast fitness: ≤ 0.5 for the first, ≤ 0.5 for the second.

Going from C30U C49U to C30U U54C, the yeast fitness falls from 0.862 to 0.805.

Compared with C30U G39C U64C, C31A G56C A57G C62U is lower in yeast fitness: 0.528 for the first, ≤ 0.5 for the second.

First: C31A G39A C46U
Second: C30U G41C
The yeast fitness of the first is lower: ≤ 0.5 for the first, 0.651 for the second.

Compared with C30U G41A, C31A C62U is higher in yeast fitness: 0.842 for the first, 0.944 for the second.

Going from C31A C62G to C31A A42C C46G, the yeast fitness rises from 0.651 to 0.959.

Compared with C30U C34G A57G, C31A C61G is higher in yeast fitness: 0.569 for the first, 0.812 for the second.

Compared with C31A C61A, C31A C61U is higher in yeast fitness: ≤ 0.5 for the first, 0.845 for the second.

First: C30U G41C A70U
Second: C30U U32C U54A
The yeast fitness of the first is higher: 0.567 for the first, ≤ 0.5 for the second.

C31G C34U G56A G58C and C30U G50C A70G cannot be ordered by yeast fitness: ≤ 0.5 for the first, ≤ 0.5 for the second.

Compared with C30U U35C A45U A57C, C30U G39A C61G C62G is lower in yeast fitness: 0.534 for the first, ≤ 0.5 for the second.

Compared with C31A G44A A57C G68C, C31G A45U is higher in yeast fitness: 0.753 for the first, 0.987 for the second.

For C31G A45C, the yeast fitness was 0.864.
